# Screening results as filed in PubChem.
# These entries were drawn from the full list.
# Apaf1 activ – activates human Apaf-1 apoptosome; Apaf-1 apoptosome caspase-3 activation, DEVD-Rh110 fluorescence; active compounds read low; activity change, negative = activation, % at 20 µM; actives 0.31% (n = 330,000); O14727;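 active means activity change at or below -40% at 20 µM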
#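 Assay system – biochemical Apaf-1 apoptosome reconstitution · Medium – 20 mM HEPES buffer, pH 7.5, containing CHAPS and BSA · Incubation – 30 min preincubation, 50 min reaction, room temperature · Measured by – Caspase-3-released Rh110 fluorescence, 540 nm emission, 480 nm excitation · Read-out – Caspase-3 cleavage activity downstream of Apaf-1 activation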
# * marks the source's active call; other numbers are inactive results.
SMILES,Apaf1 activ
CSc1ccc2c(c1)C(N1CCN(C)CC1)Cc1ccccc1S2 (stereo not drawn),48
COc1ccc(NC(=O)CN(C)C(=O)C2CSC3(C)CCC(=O)N23)cc1 (stereo not drawn),43
COc1ccccc1Oc1c(C)oc2c(CN3CCN(C)CC3)c(O)ccc2c1=O,-595*
CN(Cc1ccccn1)C(=O)c1ccc2nc(Cc3cccc(Cl)c3)oc2c1,-116*
C#CCOCCOCCOCCNc1nc(N2CCN(C(=O)[C@H](Cc3ccc(O)cc3)n3cc([C@@H](N)C(C)CC)nn3)CC2)nc(N2CCN(C(=O)[C@H](Cc3cc4ccccc4[nH]3)n3cc([C@@H](N)Cc4ccc(O)cc4)nn3)CC2)n1 (stereo partly drawn),56
O=C(Cc1cc(=O)[nH][nH]1)N/N=C/c1c(Cl)cccc1Cl,64
NS(=O)(=O)c1ccc(CCNC(=O)CCS(=O)(=O)c2ccc(Br)cc2)cc1,-214*
CCc1noc(C)c1C(=O)N1CCN(S(=O)(=O)c2c(C)cc(C)cc2C)CC1,57
C=CCn1c(N)c(C(=O)NCC2CCCO2)c2nc3ccccc3nc21 (stereo not drawn),78
COc1ccc(NCc2cc3cc(OC)ccc3[nH]c2=O)cc1,47
CCOC(=O)c1c(NC(=O)N/N=C/c2ccc(O)c(OC)c2)sc(C(C)=O)c1C,-63*
COc1ccc2c(c1)c1ccc3c(c1n2C)C(=O)C=CC3=O,71
CC(C)(C)C1CCC(CN2C(Nc3ccccc3)=NC[C@@H]2Cc2ccccc2)CC1 (stereo partly drawn),75
O=[N+]([O-])c1ccc(-c2ccc(C=Nc3cccc4ccccc34)o2)cc1,46
CCN(CC)CCN(C(=O)c1ccc2c(c1)CCCC2)c1nc2ccc(C)cc2s1,51
COc1ccc(C(=O)c2c(C(F)(F)F)oc3c2C(=O)c2ccccc2C3=O)cc1OC,85
O=C(NCc1ccccc1)c1ccc2nc(-c3ccco3)c(-c3ccco3)nc2c1,65
O=C(CCS(=O)(=O)c1ccc(Br)cc1)N1CCCCCC1,-283*
O=C(CCS(=O)(=O)c1ccc(Br)cc1)NCc1ccc(F)cc1,-99*
COc1ccc2ccccc2c1C(O)c1nccn1C (stereo not drawn),41
CC1CCCC(NC(=O)COC(=O)c2ccc([N+](=O)[O-])s2)C1C (stereo not drawn),41
O=C(CCS(=O)(=O)c1ccc(Br)cc1)Nc1cc(F)ccc1F,-129*
CN(Cc1cnc2nc(N)nc(N)c2n1)c1ccc(C(=O)N[C@@H](CCC(=O)O)C(=O)O)cc1,3
CCNC(=O)Oc1ccc[nH]c1=O,42
NCCN1CCN(S(=O)(=O)c2ccc([N+](=O)[O-])cc2)C=C1c1ccc(Cl)cc1,43
SMILES,Apaf1 activ
CC1CCCCN1S(=O)(=O)c1ccc(C(=O)N(CCCN(C)C)c2nc3ccc(Br)cc3s2)cc1 (stereo not drawn),67
O=c1[nH]nc(-c2ccc(OCc3ccc(Cl)cc3Cl)cc2)o1,-54*
CC12CC3CC(C)(C1)CC(N)(C3)C2,-11
COc1ccc(CCN(C)C(=O)c2cccc(S(=O)(=O)NCc3ccccc3)c2)cc1OC,57
Cc1cc(/C=N/n2cnnc2)c(C)n1-c1ccc(OCc2ccc(Cl)cc2Cl)cc1,46
CCOc1ccc(NC(=O)CCS(=O)(=O)c2ccc(Br)cc2)cc1,-109*
CCCCN(CCCC)C(=S)N/N=C/c1c(C)[nH]n(-c2ccccc2)c1=O,57
CC(C)N(C(=O)Nc1ccc2nsnc2c1)C(C)C,97
CCC(CO)Oc1cc(NCc2cccnc2)c2ncn(C(C)C)c2c1 (stereo not drawn),63
CC(=O)N1CCN(c2ccc(NCc3ccc(-c4cccc(Cl)c4)o3)cc2)CC1,43
CCOc1ccc(NC(=O)CN(C)C(=O)c2ccc(COc3ccccc3)cc2)cc1OCC,48
CCCCN(CC)c1nc(N)c2c(N)nc(OCC)cc2c1C#N,98
c1cc2c3c(cccc3c1)NC1(CCCCCC1)N2,49
O=C(Cn1nc(-c2ccccc2Cl)ccc1=O)Nc1ccccc1-c1ccccc1,56
CCCCn1c2ccccc2c2nnc(SCC(=O)NC3=NN=C(c4ccccc4)CS3)nc21,-69*
c1ccc(C[C@H]2CN=C(Nc3ccccc3)N2CCCC2CCCCC2)cc1,47
Cc1nc2sccn2c(=O)c1CCN1CCC(=C(c2ccccc2)c2ccc(F)cc2)CC1,42
N#CC1=C(N)Oc2n[nH]c(-c3cccs3)c2C1c1ccsc1 (stereo not drawn),83
CC(=O)N(C1=C(N2CCOCC2)C(=O)c2ccccc2C1=O)c1ccc(C(=O)O)cc1,59
ONc1cccnc1-n1nc(C(F)(F)F)cc1C(F)(F)F,47
O=C(NCC(F)(F)F)c1ccc(S(=O)(=O)Nc2ccccc2N2CCCC2)cc1,54
COc1cc2c(C#N)c(N3CCc4ccccc4C3)nc(N)c2c(N)n1,94
CCCCCCc1cc2cc(-c3nnc(-c4cc(OC)c(OC)c(OC)c4)o3)c(=O)oc2cc1O,63
O=C(Nc1ccc2nc(-c3ccco3)c(-c3ccco3)nc2c1)N1CCCCCC1,57
O=[N+]([O-])c1cc(CN2CCN(c3cccc(C(F)(F)F)c3)CC2)c2cccnc2c1O,42
SMILES,Apaf1 activ
CCn1cc(CN2CCC(n3nccc3NC(=O)c3cccc(F)c3)CC2)cn1,-302*
CCc1cc(CNC(=O)c2ccc(OC3CCN(CCc4ccccc4)CC3)cc2)on1,-41*
OCCN1CCN(CCCN2c3ccccc3Sc3ccc(C(F)(F)F)cc32)CC1,48
CCN(CC)CCNC(=O)c1ccc(NC(C)=O)cc1,-2
O=C(COC(=O)c1ccccc1)NCC1CCCO1 (stereo not drawn),56
Cc1c(CCOC(=O)C2C3CC4CC(C3)CC2C4)sc[n+]1CC(=O)c1ccc(Br)cc1 (stereo not drawn),50
CCCCn1c(NC(=O)c2ccc(F)cc2)c(C#N)c2nc3ccccc3nc21,95
CC1(c2ccc(OC(F)F)cc2)NC(=O)N(CC(=O)Nc2ccc(N3CCCCC3)cc2)C1=O (stereo not drawn),53
CCCN1CCN(C(=O)C2CCN(S(=O)(=O)c3c(C)noc3/C=C/c3ccc(C)cc3)CC2)CC1,61
COc1ccc2[nH]c3c(c2c1)CCN1C(=O)C(CC(=O)NCCC2=CCCCC2)C[C@H](C(=O)N2CCOCC2)[C@@]31CCC1CCCC1 (stereo partly drawn),44
Cc1c(C#N)c(=O)oc2ccc3ccccc3c12,-97*
COc1ccccc1/C=N/Nc1cc(N(C)C)nc(N(C)C)n1,84
CCOc1cc(/C=C(\C#N)C(=O)Nc2cccc(C(=O)O)c2)ccc1OCc1ccc(Br)cc1,-119*
CCN(CC)c1ccc(/C=C/c2nc3ccccc3s2)cc1,-305*
